In ChEMBL document CHEMBL1138547, “Synthesis, biological evaluation and 2D-QSAR analysis of benzoxazoles as antimicrobial agents” (2009):
≈ marks a conversion by molar mass, not a printed value.

Columns and labels:
Type in all cases: functional
Bacillus subtilis [1] = experiment: Antimicrobial activity against ceftriazone-resistant Bacillus subtilis after 24 hrs
Procedure, shortened: (§1)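 Twofold serial broth dilution in Mueller-Hinton broth. MHB was used both to dilute the bacterial suspension and for the twofold compound dilutions, giving 10^3 cfu/ml bacteria per well after inoculation. Solvent, medium and organism-only wells served as controls. Each organism was run in triplicate.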

Klebsiella pneumoniae [2] = experiment: Antimicrobial activity against multidrug-resistant Klebsiella pneumoniae after 24 hrs; procedure, shortened: as §1
Bacillus subtilis [3] = experiment: Antimicrobial activity against Bacillus subtilis ATCC 6633 after 24 hrs; conditions: for MIC: Bacillus subtilis, ATCC 6633, 24 h
Procedure, shortened: (§2)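 MIC by twofold serial dilution in Mueller-Hinton broth (MHB); MHB also used to dilute the bacterial suspension. Wells held 10^3 cfu/ml bacteria after inoculation. Controls: 80% DMSO, 20% EtOH, methanol, DMSO, PBS, organism alone and medium alone. Triplicate in each run. MIC taken as the lowest concentration completely inhibiting macroscopic growth.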

Klebsiella pneumoniae [4] = experiment: Antimicrobial activity against Klebsiella pneumoniae RSHM 574 after 24 hrs; conditions: RSHM 574, 24 h; procedure, shortened: as §2
Candida albicans [5] = experiment: Antimicrobial activity against Candida albicans ATCC 10231 after 24 to 48 hrs
Procedure, shortened: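 Twofold serial dilution following CLSI M27-A. Yeast suspension made at 10^4 cfu/ml by diluting a fresh culture at McFarland 0.5 (10^6 cfu/ml). Inoculated into the diluted compound, incubated at 35 °C in a humid chamber, read after 48 h. Triplicate in each run. MIC is the lowest concentration completely inhibiting macroscopic growth.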

Pseudomonas aeruginosa = experiment: Antimicrobial activity against Pseudomonas aeruginosa ATCC […] after 24 hrs; procedure, shortened: as §2
Staphylococcus aureus [6] = experiment: Antimicrobial activity against multidrug-resistant Staphylococcus aureus after 24 hrs; procedure, shortened: as §1
Candida albicans [7] = experiment: Antimicrobial activity against multidrug-resistant Candida albicans isolates after 24 to 48 hrs
Procedure, shortened: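 Yeast broth microdilution following CLSI M27-A, with Sabouraud dextrose medium noted for antifungal assays. Fresh cultures at McFarland 0.5 (10^6 cfu/ml) were diluted to 10^4 cfu/ml and inoculated into twofold compound dilutions. Trays were incubated at 35 °C in a humid chamber and read at 48 h, in triplicate. MIC was the lowest concentration giving complete macroscopic growth inhibition.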

Escherichia coli [8] = experiment: Antimicrobial activity against multidrug-resistant Escherichia coli after 24 hrs; procedure, shortened: as §1
Staphylococcus aureus [9] = experiment: Antimicrobial activity against Staphylococcus aureus ATCC 25923 after 24 hrs; conditions: ATCC 25923, 24 h; procedure, shortened: as §1
Escherichia coli [10] = experiment: Antimicrobial activity against Escherichia coli ATCC 25922 after 24 hrs; conditions: ATCC 25922, 24 h; procedure, shortened: as §2

Structure (SMILES) | MIC (Bacillus subtilis [1]) [µg/mL] | MIC (Klebsiella pneumoniae [2]) [µg/mL] | log(1/C) (Bacillus subtilis [3]) | MIC (Bacillus subtilis [3]) [µg/mL] | MIC (Klebsiella pneumoniae [4]) [µg/mL] | MIC (Candida albicans [5]) [µg/mL] | MIC (Pseudomonas aeruginosa) [µg/mL] | MIC (Staphylococcus aureus [6]) [µg/mL] | MIC (Candida albicans [7]) [µg/mL] | MIC (Escherichia coli [8]) [µg/mL] | MIC (Staphylococcus aureus [9]) [µg/mL] | MIC (Escherichia coli [10]) [µg/mL]
O=[N+]([O-])c1ccc2nc(-c3ccccc3)oc2c1 | 25 (≈ 104 µM) | 100 (≈ 416 µM) | 3.983 | 25 (≈ 104 µM) | 50 (≈ 208 µM) | 100 (≈ 416 µM) | 50 (≈ 208 µM) | 100 (≈ 416 µM) | 50 (≈ 208 µM) | 25 (≈ 104 µM) | 200 (≈ 833 µM) | 50 (≈ 208 µM)
Nc1ccc2nc(Cc3ccc(F)cc3)oc2c1 | 50 (≈ 206 µM) | 100 (≈ 413 µM) | 3.685 | 50 (≈ 206 µM) | 50 (≈ 206 µM) | 50 (≈ 206 µM) | 25 (≈ 103 µM) | 100 (≈ 413 µM) | 50 (≈ 206 µM) | 50 (≈ 206 µM) | 100 (≈ 413 µM) | 50 (≈ 206 µM)
CCc1ccc(-c2nc3ccc(N)cc3o2)cc1 | 100 (≈ 420 µM) | 100 (≈ 420 µM) | 3.678 | 50 (≈ 210 µM) | 50 (≈ 210 µM) | 50 (≈ 210 µM) | 50 (≈ 210 µM) | 100 (≈ 420 µM) | 50 (≈ 210 µM) | 100 (≈ 420 µM) | 100 (≈ 420 µM) | 50 (≈ 210 µM)
CCc1ccc(-c2nc3cc(N)ccc3o2)cc1 | 50 (≈ 210 µM) | 100 (≈ 420 µM) | 4.28 | 12.5 (≈ 52.5 µM) | 50 (≈ 210 µM) | 50 (≈ 210 µM) | 50 (≈ 210 µM) | 100 (≈ 420 µM) | 50 (≈ 210 µM) | 100 (≈ 420 µM) | 25 (≈ 105 µM) | 50 (≈ 210 µM)
Cc1ccc(Cc2nc3cc(N)ccc3o2)cc1 | 25 (≈ 105 µM) | 100 (≈ 420 µM) | 4.28 | 12.5 (≈ 52.5 µM) | 50 (≈ 210 µM) | 100 (≈ 420 µM) | 50 (≈ 210 µM) | 100 (≈ 420 µM) | 50 (≈ 210 µM) | 50 (≈ 210 µM) | 100 (≈ 420 µM) | 50 (≈ 210 µM)
CC(C)(C)c1ccc(-c2nc3ccc([N+](=O)[O-])cc3o2)cc1 | 100 (≈ 337 µM) | 100 (≈ 337 µM) | 3.773 | 50 (≈ 169 µM) | 50 (≈ 169 µM) | 50 (≈ 169 µM) | 50 (≈ 169 µM) | 100 (≈ 337 µM) | 100 (≈ 337 µM) | 100 (≈ 337 µM) | 100 (≈ 337 µM) | 50 (≈ 169 µM)
O=[N+]([O-])c1ccc2nc(Cc3ccc(Br)cc3)oc2c1 | 25 (≈ 75 µM) | 100 (≈ 300 µM) | 4.125 | 25 (≈ 75 µM) | 50 (≈ 150 µM) | 50 (≈ 150 µM) | 25 (≈ 75 µM) | 100 (≈ 300 µM) | 100 (≈ 300 µM) | 100 (≈ 300 µM) | 100 (≈ 300 µM) | 50 (≈ 150 µM)
O=[N+]([O-])c1ccc2nc(-c3ccc(F)cc3)oc2c1 | 25 (≈ 96.8 µM) | 100 (≈ 387 µM) | 3.713 | 50 (≈ 194 µM) | 50 (≈ 194 µM) | 50 (≈ 194 µM) | 50 (≈ 194 µM) | 100 (≈ 387 µM) | 100 (≈ 387 µM) | 100 (≈ 387 µM) | 100 (≈ 387 µM) | 50 (≈ 194 µM)
O=[N+]([O-])c1ccc2nc(Cc3ccc(Cl)cc3)oc2c1 | 25 (≈ 86.6 µM) | 100 (≈ 346 µM) | 4.364 | 12.5 (≈ 43.3 µM) | 50 (≈ 173 µM) | 100 (≈ 346 µM) | 25 (≈ 86.6 µM) | 100 (≈ 346 µM) | 50 (≈ 173 µM) | 100 (≈ 346 µM) | 200 (≈ 693 µM) | 50 (≈ 173 µM)
Nc1ccc2oc(-c3ccccc3)nc2c1 | 50 (≈ 238 µM) | 100 (≈ 476 µM) | 4.226 | 12.5 (≈ 59.5 µM) | 50 (≈ 238 µM) | 100 (≈ 476 µM) | 50 (≈ 238 µM) | 100 (≈ 476 µM) | 50 (≈ 238 µM) | 50 (≈ 238 µM) | 100 (≈ 476 µM) | 50 (≈ 238 µM)
